# Measurements: ChEMBL document CHEMBL4765388, “Fluoropyrimidin-2,4-dihydroxy-5-isopropylbenzamides as antitumor agents against CRC and NSCLC cancer cells” (Eur J Med Chem, 2020)
# Activity calls are given as the source filed them. No cut-off for these calls is given here.
# Legend:
# [1] = target: Heat shock protein HSP 90-alpha (Homo sapiens, UniProt P07900); experiment: Inhibition of recombinant human full-length C-terminal Hsi-tagged HSP90alpha (1 to 732 residues) expressed in Escherichia coli measured after 2 to 3 hrs by FITC-labeled geldanamycin probe based fluorescence polarization assay
# [2] = system: HCT-116; experiment: Antiproliferative activity against human HCT-116 cells measured after 48 hrs by SRB assay; format: functional
# Procedure, shortened: (§1)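 Cells seeded and cultured overnight, then exposed to a gradient of compound concentrations for 48 h in medium with 5% FBS. A time-zero plate was fixed with 10% TCA at drug addition. After treatment, cells were fixed with 10% TCA and stained with 0.4% SRB in 1% acetic acid. Bound dye was dissolved in 10 mM trizma base, absorbance read at 515 nm, and GI50 derived. Each experiment was run at least three times.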
# [3] = system: A549; experiment: Antiproliferative activity against human A549 cells measured after 48 hrs by SRB assay; format: functional
# Procedure, shortened: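 Cells seeded and cultured overnight, then exposed to a gradient of compound concentrations for 48 h in medium with 5% FBS. A time-zero plate was fixed with 10% TCA at drug addition. After treatment, cells were fixed with 10% TCA and stained with 0.4% SRB in 1% acetic acid. Each experiment was run at least three times.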
# [4] = system: NCI-H460; experiment: Antiproliferative activity against human NCI-H460 cells measured after 48 hrs by SRB assay; format: functional; procedure, shortened: as §1
# [5] = system: NCI-H1975; experiment: Antiproliferative activity against human NCI-H1975 cells measured after 48 hrs by SRB assay; format: functional; procedure, shortened: as §1
# [6] = system: HCT-116; experiment: Potency index, ratio of BIIB021 IC50 to test compound IC50 for human HCT-116 cells; format: functional
# [7] = system: A549; experiment: Cell cycle arrest in human A549 cells assessed as accumulation at sub-G1 phase at 0.15 to 2.5 uM measured after 48 hrs by propidium iodide staining based flow cytometry; format: functional; conditions: dose 0.15-2.5 µM
# Procedure, shortened: (§2)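 Cells in RPMI 1640 with 10% FBS, 37 °C, 5% CO2; 2.5×10^5/well, treated with DMSO or compound. Washed in PBS, fixed overnight in ice-cold 70% EtOH at -20 °C, stained in PBS with propidium iodide 80 µg/ml, Triton X-100 0.1% and RNase A 100 µg/ml. DNA content measured by FACScan; sub-G1 fraction quantified; means ± S.D., ≥3 independent experiments.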
# [8] = system: HCT-116; experiment: Inhibition of colony formation in human HCT-116 cells at 0.009 to 0.018 uM measured after 24 hrs by crystal violet staining based assay; format: functional, cell-based; conditions: dose 0.009-0.018 µM
# Procedure, shortened: (§3)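 Cells at 5×10^3/well, exposed to DMSO or compound for 24 h. Drug was washed out, and cells were trypsinized, replated and grown for 10 days. Colonies were fixed and stained with crystal violet (0.5% in 70% EtOH) and counted as % of control. Repeated at least twice.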
# [9] = system: A549; experiment: Inhibition of colony formation in human A549 cells at 0.009 to 0.018 uM measured after 24 hrs by crystal violet staining based assay; format: functional, cell-based; conditions: dose 0.009-0.018 µM; procedure, shortened: as §3
# [10] = system: NCI-H1975; experiment: Inhibition of colony formation in human NCI-H1975 cells at 0.009 to 0.018 uM measured after 24 hrs by crystal violet staining based assay; format: functional, cell-based; conditions: dose 0.009-0.018 µM; procedure, shortened: as §3
# [11] = system: A549; experiment: Inhibition of HSP90 in human A549 cells assessed as upregulation of HSP70 expression at 0.075 to 1.25 uM after 24 hrs by Western blot analysis; format: cell-based; conditions: dose 0.075-1.25 µM
# [12] = system: NCI-H1975; experiment: Inhibition of HSP90 in human NCI-H1975 cells assessed as upregulation of HSP70 expression at 0.075 to 1.25 uM after 24 hrs by Western blot analysis; format: cell-based; conditions: dose 0.075-1.25 µM
# [13] = system: A549; experiment: Inhibition of HSP90 in human A549 cells assessed as down regulation of AKT expression at 0.075 to 1.25 uM after 24 hrs by Western blot analysis; format: cell-based; conditions: dose 0.075-1.25 µM
# [14] = system: NCI-H1975; experiment: Inhibition of HSP90 in human NCI-H1975 cells assessed as down regulation of AKT expression at 0.075 to 1.25 uM after 24 hrs by Western blot analysis; format: cell-based; conditions: dose 0.075-1.25 µM
# [15] = system: A549; experiment: Inhibition of HSP90 in human A549 cells assessed as down regulation of EGFR expression at 0.075 to 1.25 uM after 24 hrs by Western blot analysis; format: cell-based; conditions: dose 0.075-1.25 µM
# [16] = system: NCI-H1975; experiment: Inhibition of HSP90 in human NCI-H1975 cells assessed as down regulation of EGFR expression at 0.075 to 1.25 uM after 24 hrs by Western blot analysis; format: cell-based; conditions: dose 0.075-1.25 µM
# [17] = system: NCI-H1975; experiment: Cell cycle arrest in human NCI-H1975 cells assessed as accumulation at sub-G1 phase at 0.075 to 1.25 uM measured after 48 hrs by propidium iodide staining based flow cytometry; format: functional; conditions: dose 0.075-1.25 µM; procedure, shortened: as §2
# [18] = system: A549; experiment: Induction of apoptosis in human A549 cells assessed as increase in cleaved caspase 3 expression after 48 hrs by Western blot analysis; format: functional, cell-based
# Procedure, shortened: (§4)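 Cells grown in RPMI 1640 with 10% FBS were left to attach overnight, then exposed to compound at stated concentrations for 48 h. Lysates were immunoblotted for cleaved PARP, γH2AX and cleaved caspase-3, -8 and -9. Each experiment was done at least three times.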
# [19] = system: A549; experiment: Induction of apoptosis in human A549 cells assessed as increase in cleaved caspase 8 expression after 48 hrs by Western blot analysis; format: functional, cell-based; procedure, shortened: as §4
# [20] = system: A549; experiment: Induction of apoptosis in human A549 cells assessed as increase in cleaved caspase 9 expression after 48 hrs by Western blot analysis; format: functional, cell-based; procedure, shortened: as §4
# [21] = system: A549; experiment: Induction of apoptosis in human A549 cells assessed as increase in cleaved PARP expression after 48 hrs by Western blot analysis; format: functional, cell-based; procedure, shortened: as §4
# [22] = system: A549; experiment: Induction of apoptosis in human A549 cells assessed as increase in activated gamma H2AX expression after 48 hrs by Western blot analysis; format: functional, cell-based; procedure, shortened: as §4
# [23] = system: NCI-H1975; experiment: Induction of apoptosis in human NCI-H1975 cells assessed as increase in cleaved caspase 3 expression after 48 hrs by Western blot analysis; format: functional, cell-based; procedure, shortened: as §4
# [24] = system: NCI-H1975; experiment: Induction of apoptosis in human NCI-H1975 cells assessed as increase in cleaved caspase 8 expression after 48 hrs by Western blot analysis; format: functional, cell-based; procedure, shortened: as §4
# [25] = system: NCI-H1975; experiment: Induction of apoptosis in human NCI-H1975 cells assessed as increase in cleaved caspase 9 expression after 48 hrs by Western blot analysis; format: functional, cell-based; procedure, shortened: as §4
# [26] = system: NCI-H1975; experiment: Induction of apoptosis in human NCI-H1975 cells assessed as increase in cleaved PARP expression after 48 hrs by Western blot analysis; format: functional, cell-based; procedure, shortened: as §4
# [27] = system: NCI-H1975; experiment: Induction of apoptosis in human NCI-H1975 cells assessed as increase in activated gamma H2AX expression after 48 hrs by Western blot analysis; format: functional, cell-based; procedure, shortened: as §4
smiles,measurement,setting,value
CC(C)c1cc(C(=O)N(Cc2ccc(C#N)cc2)c2ccc(Cn3c(=O)c(F)cn(C4CCCO4)c3=O)cc2)c(O)cc1O (stereo not drawn),IC50,[1],45.3 nM
same,GI50,[2],410 nM
same,GI50,[3],350 nM
same,GI50,[4],200 nM
same,GI50,[5],130 nM
CCNC(=O)c1noc(-c2cc(C(C)C)c(O)cc2O)c1-c1ccc(CN2CCOCC2)cc1 [LUMINESPIB],GI50,[3],10 nM
same,GI50,[4],30 nM
same,GI50,[5],20 nM
CC(C)c1cc(C(=O)N(C)c2ccc(Cn3c(=O)c(F)cn(C4CCCO4)c3=O)cc2)c(O)cc1O (stereo not drawn),IC50,[1],40.9 nM
same,GI50,[2],120 nM
same,GI50,[3],90 nM
same,GI50,[4],70 nM
same,GI50,[5],60 nM
CCCN(C(=O)c1cc(C(C)C)c(O)cc1O)c1ccc(Cn2c(=O)c(F)cn(C3CCCO3)c2=O)cc1 (stereo not drawn),IC50,[1],48.2 nM
same,GI50,[2],960 nM
same,GI50,[3],650 nM
same,GI50,[4],520 nM
same,GI50,[5],340 nM
C#CCN(C(=O)c1cc(C(C)C)c(O)cc1O)c1ccc(Cn2c(=O)[nH]cc(F)c2=O)cc1,IC50,[1],54.4 nM
same,GI50,[2],40 nM
same,GI50,[3],30 nM
same,GI50,[4],70 nM
same,GI50,[5],20 nM
O=c1[nH]c(=O)n(C2CCCO2)cc1F (stereo not drawn) [TEGAFUR],GI50,[2],> 10000 nM
same,GI50,[3],> 50000 nM
CCN(C(=O)c1cc(C(C)C)c(O)cc1O)c1ccc(Cn2c(=O)[nH]cc(F)c2=O)cc1,IC50,[1],44.9 nM
same,GI50,[2],30 nM
same,GI50,[3],40 nM
same,GI50,[4],30 nM
same,GI50,[5],30 nM
CCN(C(=O)c1cc(C(C)C)c(O)cc1O)c1ccc(Cn2c(=O)c(F)cn(C3CCCO3)c2=O)cc1 (stereo not drawn),IC50,[1],27.8 nM
same,GI50,[2],10 nM
same,Ratio IC50,[6],15
same,Activity,[7],Active
same,GI50,[3],70 nM
same,GI50,[4],60 nM
same,GI50,[5],40 nM
same,inhibition,[8],Active
same,inhibition,[9],Active
same,inhibition,[10],Active
same,inhibition,[11],Active
same,inhibition,[12],Active
same,inhibition,[13],Active
same,inhibition,[14],Active
same,inhibition,[15],Active
same,inhibition,[16],Active
same,Activity,[17],Active
same,Activity,[18],Dose-dependent effect
same,Activity,[19],Dose-dependent effect
same,Activity,[20],Dose-dependent effect
same,Activity,[21],Dose-dependent effect
same,Activity,[22],Dose-dependent effect
same,Activity,[23],Dose-dependent effect
same,Activity,[24],Dose-dependent effect
same,Activity,[25],Dose-dependent effect
same,Activity,[26],Dose-dependent effect
same,Activity,[27],Dose-dependent effect
COc1ccc(CN(C(=O)c2cc(C(C)C)c(O)cc2O)c2ccc(Cn3c(=O)c(F)cn(C4CCCO4)c3=O)cc2)cc1 (stereo not drawn),IC50,[1],58.8 nM
same,GI50,[2],720 nM
same,GI50,[3],920 nM
same,GI50,[4],390 nM
same,GI50,[5],230 nM
CC(C)c1cc(-c2n[nH]c(=O)n2-c2ccc3c(ccn3C)c2)c(O)cc1O [GANETESPIB],GI50,[2],150 nM
O=c1[nH]cc(F)c(=O)[nH]1 [FLUOROURACIL],GI50,[2],> 10000 nM
same,GI50,[3],19800 nM
CC(C)c1cc(C(=O)N(Cc2ccccc2)c2ccc(Cn3c(=O)c(F)cn(C4CCCO4)c3=O)cc2)c(O)cc1O (stereo not drawn),IC50,[1],45.3 nM
same,GI50,[2],780 nM
same,GI50,[3],800 nM
same,GI50,[4],400 nM
same,GI50,[5],160 nM
CC(C)c1cc(C(=O)Nc2ccc(Cn3c(=O)c(F)cn(C4CCCO4)c3=O)cc2)c(O)cc1O (stereo not drawn),IC50,[1],> 1000 nM
same,GI50,[2],> 10000 nM
same,GI50,[3],> 10000 nM
same,GI50,[4],> 10000 nM
same,GI50,[5],> 10000 nM
CC(C)c1cc(C(=O)N(Cc2ccc(Cl)cc2)c2ccc(Cn3c(=O)c(F)cn(C4CCCO4)c3=O)cc2)c(O)cc1O (stereo not drawn),IC50,[1],54.7 nM
same,GI50,[2],700 nM
same,GI50,[3],560 nM
same,GI50,[4],460 nM
same,GI50,[5],160 nM
COc1c(C)cnc(Cn2cnc3c(Cl)nc(N)nc32)c1C [BIIB021],GI50,[2],150 nM
same,GI50,[4],210 nM
same,GI50,[5],200 nM
C=CCN(C(=O)c1cc(C(C)C)c(O)cc1O)c1ccc(Cn2c(=O)[nH]cc(F)c2=O)cc1,IC50,[1],48 nM
same,GI50,[2],80 nM
same,GI50,[3],100 nM
same,GI50,[4],70 nM
same,GI50,[5],50 nM
